Measured values of several laboratories.
Compare with care: the assays were run in different laboratories.
Target: Insulin receptor (INSR, Homo sapiens, UniProt P06213)

Structure (SMILES)	observed	method	tested at	remaining binding
FC(F)(F)Oc1cccc(-c2cnc3ccc(-c4ccncc4)nn23)c1	cell-free assay	competition with immobilised ligand	5 µM	88%
C[C@@H]1CN(c2ccc3ncc(-c4ccc5[nH]nc(C6CC6)c5c4)n3n2)C[C@H](C)O1	binding	competition with immobilised ligand	50 nM	100%
CN(C)c1ncc(F)c(-c2cnn3ncccc23)n1	binding		1 µM	81%
CN(C)C(=O)Cn1cc(-c2nc(C3(c4ccc(-c5cnc(N)nc5)cc4)CC3)no2)cn1	cell-free assay	competition with immobilised ligand	1 µM	90%
O=C(NCC1CCOCC1)c1n[nH]cc1NC(=O)c1c(F)cccc1F	binding	competition with immobilised ligand	1 µM	100%
C[C@H]1CCN(c2nccc(-c3cnn4ncccc34)n2)C1	binding		1 µM	69%
O=C(c1ccc(Nc2nccc(-c3cc4ccccc4s3)n2)cc1)N1CCC(N2CCCC2)CC1	binding	competition with immobilised ligand	1 µM	66%
c1cnn2ncc(-c3ccnc(N4CCC45COC5)n3)c2c1	binding		1 µM	73%
COc1cnc(Nc2cccc(S(N)(=O)=O)c2)nc1N1CCN(c2ccccc2)CC1	binding	competition with immobilised ligand	1 µM	81%
CN(CCCC(F)(F)F)c1nccc(-c2cnn3ncccc23)n1	binding		1 µM	78%
CC(=O)N1CCC(c2ccc(C(=O)NC3=NCCN3)cc2C(F)(F)F)CC1	cell-free assay	competition with immobilised ligand	1 µM	100%
CC(C)(C)c1ccc(-c2nc(CBr)nn2-c2cccc(O)c2)cc1	cell-free assay	competition with immobilised ligand	10 µM	93%
O=C(c1ccc(Nc2ncc(Cl)c(-c3ccc(Cl)s3)n2)cc1)N1CCC(N2CCCC2)CC1	binding	competition with immobilised ligand	1 µM	2.3%
CN(C)c1nccc(-c2cnc3ncccn23)n1	binding		1 µM	70%
Cc1cc(-n2nc(Cc3cc(F)cc(C(F)(F)F)c3)nc2C)ccc1C(N)=O	cell-free assay	competition with immobilised ligand	1 µM	99%
CNC(=O)[C@@H]1CC[C@@H](n2c(-c3ccc4cnccc4c3)nc3ccc(C(=O)NCc4cccc(C(N)=O)c4)cc32)C1	binding	competition with immobilised ligand	1 µM	92%
N[C@H]1CCN(c2nccc(-c3cnn4ncccc34)n2)C1	binding		1 µM	85%
Nc1c(C(=O)NCc2ccc(C(=O)NCCCC3CCCCC3)cc2)cnn1-c1ccccc1	cell-free assay	competition with immobilised ligand	0.1 µM	100%
COc1ccnn2ncc(-c3ccnc(N(C)C)n3)c12	binding		1 µM	96%
CC(=O)C1=C(C)N(c2cccc(C(F)(F)F)c2)C(=O)N[C@@H]1c1ccc(C#N)nc1	cell-free assay	competition with immobilised ligand	1 µM	89.3%
Cc1cnc(Nc2ccc(C(=O)N3CCC(N4CCCC4)CC3)cc2)nc1-c1cc2ccccc2s1	binding	competition with immobilised ligand	1 µM	7.8%
COc1ccc2c(c1)O[C@@H](c1ccc(OC)c(OC)c1)C[C@H]2NC(=O)C1(c2ccc3c(c2)OC(F)(F)O3)CC1	cell-free assay	competition with immobilised ligand	1 µM	79%
N#Cc1ccccc1CSc1nnc2c(n1)[nH]c1ccccc12	binding	competition with immobilised ligand	10 µM	88%
CCS(=O)(=O)c1cc2cc(C[C@](O)(CC(C)(C)c3ccc(F)cc3C(N)=O)C(F)(F)F)[nH]c2cn1	cell-free assay	competition with immobilised ligand	1 µM	94%
Nc1ncc2c(n1)-c1c([nH]c3ccc(C#CC4CC4)cc13)CCCC2	binding	competition with immobilised ligand	1 µM	80%
